Laboratory results taken from publication PMC4575845 (Journal of biomolecular screening, 2015).
In brackets after ≈: the same amount, converted by molar mass. Entries after “also recorded” stand apart in the source; their conditions may differ.

Columns and labels:
P. aeruginosa GluRS [1] = molecular target: T1, P. aeruginosa GluRS (Pseudomonas aeruginosa, UniProt Q9XCL6); experiment: SPA-based tRNA aminoacylation assay; type: biochemical
T1 sequence (Q9XCL6 1-494): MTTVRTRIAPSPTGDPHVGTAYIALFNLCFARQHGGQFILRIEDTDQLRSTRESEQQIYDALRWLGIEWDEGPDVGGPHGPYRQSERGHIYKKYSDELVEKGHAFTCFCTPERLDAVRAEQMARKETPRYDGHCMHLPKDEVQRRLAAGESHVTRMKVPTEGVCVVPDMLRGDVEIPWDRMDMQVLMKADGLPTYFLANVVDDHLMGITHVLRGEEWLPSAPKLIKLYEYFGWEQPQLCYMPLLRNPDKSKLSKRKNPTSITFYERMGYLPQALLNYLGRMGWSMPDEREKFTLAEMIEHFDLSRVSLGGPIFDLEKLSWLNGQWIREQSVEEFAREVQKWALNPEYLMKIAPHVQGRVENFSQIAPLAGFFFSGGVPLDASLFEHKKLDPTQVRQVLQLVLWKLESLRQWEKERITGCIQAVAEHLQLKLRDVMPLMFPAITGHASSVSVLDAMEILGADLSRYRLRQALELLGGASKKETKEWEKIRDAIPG
Procedure, shortened: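 P. aeruginosa GluRS was expressed in E. coli Rosetta 2(DE3) from pET101 and Ni-NTA purified. Final mix: 50 mM Tris-HCl pH 7.5, 8 mM MgCl2, 1.25 mM ATP, 1 mM spermine, 1 mM DTT, 100 µM [3H]Glu, 0.1 µM enzyme. Compound (200–0.4 µM) preincubated 15 min ambient; E. coli tRNA (0.75 µM tRNAGlu) added; 1 h 37 °C; EDTA stop. Poly-L-lysine yttrium silicate SPA beads (citrate pH 2.0), 1 h RT, scintillation count.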

[2] = test system: Streptococcus pneumonia (ATCC 49619); experiment: Broth microdilution MIC; type: cell-based; conditions: Streptococcus pneumoniae, ATCC49619
[3] = test system: Staphylococcus aureus (ATCC 29213); experiment: Broth microdilution MIC; type: cell-based; conditions: ATCC29213
S. pneumoniae = experiment: Time-kill study; type: cell-based, Streptococcus pneumoniae; conditions: 4x MIC
Procedure, shortened: (§1)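 Time-kill per CLSI M26-A, with compound at 4× MIC (broth microdilution MIC per CLSI M7-A7). Medium: Brain Heart Infusion or Trypticase Soy Broth, with or without 3% lysed horse blood. Viable counts by plating for CFU at 0, 2, 4, 6 and 24 h versus compound-free control cultures.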

S. aureus = experiment: Time-kill study; type: cell-based, Staphylococcus aureus; conditions: 4x MIC
NIH/3T3 cells = experiment: MTT in vitro cytotoxicity test; type: cell-based; conditions: 25–800 µg/mL, 24 h
P. aeruginosa GluRS [4] = molecular target: T1, P. aeruginosa GluRS; experiment: Binding mode assay; type: biochemical; conditions: for mode of inhibition with respect to ATP: IC50 at ATP 25-1000 µM, Glu 100 µM; for mode of inhibition with respect to Glu: IC50 at Glu 25-300 µM, ATP held constant
Procedure, shortened: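 IC50 by the same SPA aminoacylation assay, with 0.05 µM P. aeruginosa GluRS and compound at 200–0.4 µM final, preincubated 15 min RT. Started with E. coli tRNA (0.75 µM tRNAGlu), 1 h at 37 °C, EDTA stop. DMSO-only positive controls. ATP series 25–1000 µM at 100 µM Glu. Glu series 25–300 µM at constant saturating ATP. Sigmoidal dose–response fit; mode inferred from IC50 change versus substrate level.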

[5] = test system: Enterococcus faecalis (ATCC 29212); experiment: Broth microdilution MIC; type: cell-based; conditions: ATCC29212
E. faecalis = experiment: Time-kill study; type: cell-based, Enterococcus faecalis; conditions: 4x MIC, 0-24 h
Procedure, shortened: as §1

| SMILES | IC50 (P. aeruginosa GluRS [1]) [µM] | MIC [2] [µg/mL] | MIC [3] [µg/mL] | bacteriostatic or bactericidal (S. pneumoniae; 0-24 h) | inhibition of growth in time-kill (S. pneumoniae; all times tested) | bacteriostatic or bactericidal (S. aureus; 0-24 h) | regrowth in time-kill (S. aureus; at 24 h) | cytotoxicity (MTT) (NIH/3T3 cells) | mode of inhibition with respect to ATP (P. aeruginosa GluRS [4]) | mode of inhibition with respect to Glu (P. aeruginosa GluRS [4]) | MIC [5] [µg/mL] | bacteriostatic or bactericidal (E. faecalis) | decrease in colony-forming units (CFUs) compared to the control (E. faecalis) | decrease in colony-forming units (CFUs) compared to the control (S. pneumoniae; 0-24 h) |
| --- | --- | --- | --- | --- | --- | --- | --- | --- | --- | --- | --- | --- | --- | --- |
| CC1(C)SC(=S)N(/N=C/C=C/c2ccc([N+](=O)[O-])o2)C1N(O)C(=O)Nc1cccc(Cl)c1 (centres unmarked) [BT_04B09, 3-(3-chlorophenyl)-1-(5,5-dimethyl-3-{(E)-[(2E)-3-(5-nitrofuran-2-yl)prop-2-en-1-ylidene]amino}-2-thioxo-1,3-thiazolidin-4-yl)-1-hydroxyurea] | 24.9 | 32 (≈ 64.5 µM) | 32 (≈ 64.5 µM) | bactericidal | completely | bactericidal | some regrowth | not observed to be toxic | noncompetitive; also recorded: remain constant | competitive |  |  |  |  |
| O=C(Nc1ccc(-c2cc(C(F)(F)F)nn2-c2ccccc2)cc1)Nc1ccc(F)cc1F [BT_03F04, 1-(2,4-difluorophenyl)-3-{4-[1-phenyl-3-(trifluoromethyl)-1H-pyrazol-5-yl]phenyl}urea] | 21.9 | 8 (≈ 17.5 µM) |  | bacteriostatic |  |  |  | not observed to be toxic | noncompetitive | noncompetitive | 2 (≈ 4.36 µM) | bacteriostatic | 2–3 log10 | 2–3 log10 |
